Experiment [1] has as its target Serine/threonine-protein kinase mTOR (Homo sapiens, UniProt P42345). Kind of experiment: Inhibition of FRAP in human HeLa cells lysate pre incubated for 15 mins followed by ATP acyl phosphate probe addition and measured after 10 mins by LC-MS/MS analysis. Format: subcellular.
Experiment [2] concerns the target Tyrosine-protein kinase JAK1 (Homo sapiens, UniProt P23458). Kind of experiment: Inhibition of JAK1 domain 2 in human HeLa cells lysate pre incubated for 15 mins followed by ATP acyl phosphate probe addition and measured after 10 mins by LC-MS/MS analysis. Format: subcellular.
Experiment [3] can be described thus: Inhibition of PKD1/2 in human HeLa cells lysate pre incubated for 15 mins followed by ATP acyl phosphate probe addition and measured after 10 mins by LC-MS/MS analysis. Format: subcellular.
In experiment [4] the target is T1, Serine/threonine-protein kinase 3 (Homo sapiens) (UniProt Q13188).
T1 sequence (whole entry): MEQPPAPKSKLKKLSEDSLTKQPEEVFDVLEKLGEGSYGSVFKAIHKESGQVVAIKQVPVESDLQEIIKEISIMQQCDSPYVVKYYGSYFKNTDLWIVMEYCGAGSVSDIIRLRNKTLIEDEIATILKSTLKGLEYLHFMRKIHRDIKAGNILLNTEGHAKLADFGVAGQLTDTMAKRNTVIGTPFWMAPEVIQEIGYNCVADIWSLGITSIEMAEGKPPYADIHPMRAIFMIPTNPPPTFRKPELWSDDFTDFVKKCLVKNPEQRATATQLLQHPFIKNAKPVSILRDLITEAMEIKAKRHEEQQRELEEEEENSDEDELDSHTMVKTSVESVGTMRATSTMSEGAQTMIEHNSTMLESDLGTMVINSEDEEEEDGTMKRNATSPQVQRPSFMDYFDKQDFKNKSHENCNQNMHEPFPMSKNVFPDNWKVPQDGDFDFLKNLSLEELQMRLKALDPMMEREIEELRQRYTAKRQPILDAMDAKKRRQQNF
Put plainly: Inhibition of MST2 in human HeLa cells lysate at 50 uM pre incubated for 15 mins followed by ADP acyl phosphate probe addition and measured after 10 mins by LC-MS/MS analysis relative to control. Format: subcellular. Conditions: time 25.0 min.

Experiment [5] deals with Serine/threonine-protein kinase Chk2 (Homo sapiens, UniProt O96017). Kind of experiment: Inhibition of CHK2 in human HeLa cells lysate at 10 uM pre incubated for 15 mins followed by ADP acyl phosphate probe addition and measured after 10 mins by LC-MS/MS analysis relative to control. In kind it is subcellular. The following applies: time 25.0 min.
Serine/threonine-protein kinase Chk2, sequence (O96017 whole entry): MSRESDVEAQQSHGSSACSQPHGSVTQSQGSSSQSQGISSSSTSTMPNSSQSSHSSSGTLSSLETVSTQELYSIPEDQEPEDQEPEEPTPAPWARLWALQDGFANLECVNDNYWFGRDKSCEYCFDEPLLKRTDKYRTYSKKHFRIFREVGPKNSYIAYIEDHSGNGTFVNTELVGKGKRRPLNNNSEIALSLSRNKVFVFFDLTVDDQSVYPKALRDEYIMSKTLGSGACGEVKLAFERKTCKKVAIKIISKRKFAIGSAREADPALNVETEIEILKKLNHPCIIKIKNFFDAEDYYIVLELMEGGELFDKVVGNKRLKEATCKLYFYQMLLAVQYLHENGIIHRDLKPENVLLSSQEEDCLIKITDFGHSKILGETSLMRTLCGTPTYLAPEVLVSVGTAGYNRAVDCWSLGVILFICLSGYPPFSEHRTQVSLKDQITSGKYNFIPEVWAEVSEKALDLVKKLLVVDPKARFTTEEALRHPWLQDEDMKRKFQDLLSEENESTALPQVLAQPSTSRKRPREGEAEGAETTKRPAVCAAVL
Experiment [6] is described as follows: Inhibition of MAP3K2/3 in human HeLa cells lysate at 50 uM pre incubated for 15 mins followed by ATP acyl phosphate probe addition and measured after 10 mins by LC-MS/MS analysis relative to control. Conditions: 25 min, condition cancer.
For experiment [7], the target named is T2, Interleukin-1 receptor-associated kinase 4 (Homo sapiens) (UniProt Q9NWZ3).
T2 sequence (whole entry): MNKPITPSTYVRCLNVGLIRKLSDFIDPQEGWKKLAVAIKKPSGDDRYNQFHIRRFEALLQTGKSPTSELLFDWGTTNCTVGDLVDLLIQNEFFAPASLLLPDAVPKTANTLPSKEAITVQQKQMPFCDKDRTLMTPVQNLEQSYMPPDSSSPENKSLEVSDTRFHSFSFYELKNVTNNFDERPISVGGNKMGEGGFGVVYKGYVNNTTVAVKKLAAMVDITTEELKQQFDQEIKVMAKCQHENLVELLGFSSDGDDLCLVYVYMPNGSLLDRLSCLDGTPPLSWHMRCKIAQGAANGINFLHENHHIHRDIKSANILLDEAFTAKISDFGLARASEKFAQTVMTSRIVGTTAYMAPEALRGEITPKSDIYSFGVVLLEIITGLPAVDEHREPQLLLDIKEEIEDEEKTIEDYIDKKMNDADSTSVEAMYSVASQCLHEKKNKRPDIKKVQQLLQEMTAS
Kind of experiment: Inhibition of IRAK4 in human HeLa cells lysate at 10 uM pre incubated for 15 mins followed by ATP acyl phosphate probe addition and measured after 10 mins by LC-MS/MS analysis relative to control. Conditions: time 25.0 min. Format: subcellular.

In experiment [8] the target is Calcium/calmodulin-dependent protein kinase type II subunit delta (Homo sapiens, UniProt Q13557). Kind of experiment: Inhibition of CAMK2d in human HeLa cells lysate at 2 uM pre incubated for 15 mins followed by ATP acyl phosphate probe addition and measured after 10 mins by LC-MS/MS analysis relative to control. In kind it is subcellular. The following applies: time 25.0 min. An outline of the steps: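 KiNativ-type profiling in HeLa lysate (5 mg/mL total protein). Lysate preincubated 15 min with inhibitor at 50, 10, 2, 0.8 or 0 μM, then ATP or ADP acylphosphate probe added (5 μM final) for 10 min. Reaction stopped with urea and analysed by targeted MS, using up to four fragment ions per kinase peptide-probe conjugate. % inhibition calculated against untreated lysate. Duplicate reactions.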
Calcium/calmodulin-dependent protein kinase type II subunit delta, sequence (Q13557 whole entry, the tested form may be a part): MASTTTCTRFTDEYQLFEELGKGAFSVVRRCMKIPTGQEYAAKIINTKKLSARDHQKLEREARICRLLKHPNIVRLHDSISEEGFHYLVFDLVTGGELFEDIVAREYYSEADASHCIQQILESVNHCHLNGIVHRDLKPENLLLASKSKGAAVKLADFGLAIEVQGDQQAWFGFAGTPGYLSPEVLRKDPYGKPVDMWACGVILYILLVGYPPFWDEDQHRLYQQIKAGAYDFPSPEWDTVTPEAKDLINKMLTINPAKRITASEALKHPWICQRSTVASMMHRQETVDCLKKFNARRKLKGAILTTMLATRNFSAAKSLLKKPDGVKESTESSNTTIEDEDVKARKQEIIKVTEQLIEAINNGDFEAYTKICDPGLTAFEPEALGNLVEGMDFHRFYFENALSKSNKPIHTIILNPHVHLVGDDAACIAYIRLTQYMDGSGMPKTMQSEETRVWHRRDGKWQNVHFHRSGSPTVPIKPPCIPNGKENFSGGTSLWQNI

Experiment [9] concerns the target Serine/threonine-protein kinase 38 (Homo sapiens, UniProt Q15208). Put plainly: Inhibition of NDR1 in human HeLa cells lysate at 2 uM pre incubated for 15 mins followed by ATP acyl phosphate probe addition and measured after 10 mins by LC-MS/MS analysis relative to control. Format: subcellular. Conditions: time 25.0 min.

Usually IC50 stands for the concentration that inhibits the measured activity by half. What is called inhibition is the relative decrease from the control value, in per cent.

Tyrosine-protein kinase JAK1, sequence (P23458 whole entry, the tested form may be a part): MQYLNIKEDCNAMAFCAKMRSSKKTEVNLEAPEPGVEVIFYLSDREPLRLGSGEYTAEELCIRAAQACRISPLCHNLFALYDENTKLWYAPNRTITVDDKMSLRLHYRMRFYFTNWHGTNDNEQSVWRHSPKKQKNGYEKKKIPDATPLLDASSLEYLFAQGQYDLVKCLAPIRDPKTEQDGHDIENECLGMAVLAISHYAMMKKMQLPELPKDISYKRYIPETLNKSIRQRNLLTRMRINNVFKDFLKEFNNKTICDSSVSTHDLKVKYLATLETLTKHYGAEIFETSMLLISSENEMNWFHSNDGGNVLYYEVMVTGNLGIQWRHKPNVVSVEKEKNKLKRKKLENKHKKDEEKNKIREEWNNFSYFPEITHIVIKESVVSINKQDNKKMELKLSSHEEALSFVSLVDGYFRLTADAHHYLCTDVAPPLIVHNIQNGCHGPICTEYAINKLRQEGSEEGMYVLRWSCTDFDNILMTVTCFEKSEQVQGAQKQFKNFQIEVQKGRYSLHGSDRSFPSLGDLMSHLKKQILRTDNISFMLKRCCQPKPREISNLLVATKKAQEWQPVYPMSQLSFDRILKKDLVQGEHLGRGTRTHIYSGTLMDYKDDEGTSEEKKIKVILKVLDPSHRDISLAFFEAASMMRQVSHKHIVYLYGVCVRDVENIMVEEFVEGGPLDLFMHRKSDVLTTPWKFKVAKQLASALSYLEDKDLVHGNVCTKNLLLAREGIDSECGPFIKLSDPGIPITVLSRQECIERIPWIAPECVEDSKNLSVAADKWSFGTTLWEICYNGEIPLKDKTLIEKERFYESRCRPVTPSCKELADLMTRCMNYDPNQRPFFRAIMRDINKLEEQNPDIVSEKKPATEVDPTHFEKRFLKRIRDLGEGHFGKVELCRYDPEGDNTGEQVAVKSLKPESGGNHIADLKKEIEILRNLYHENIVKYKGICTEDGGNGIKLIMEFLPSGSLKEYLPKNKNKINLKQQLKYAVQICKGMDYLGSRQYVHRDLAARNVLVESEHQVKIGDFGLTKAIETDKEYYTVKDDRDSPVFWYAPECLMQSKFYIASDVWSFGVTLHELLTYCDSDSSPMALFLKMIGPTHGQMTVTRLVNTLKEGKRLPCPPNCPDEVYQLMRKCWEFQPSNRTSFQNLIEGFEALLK
Serine/threonine-protein kinase 38, sequence (Q15208 2-465 limits assumed): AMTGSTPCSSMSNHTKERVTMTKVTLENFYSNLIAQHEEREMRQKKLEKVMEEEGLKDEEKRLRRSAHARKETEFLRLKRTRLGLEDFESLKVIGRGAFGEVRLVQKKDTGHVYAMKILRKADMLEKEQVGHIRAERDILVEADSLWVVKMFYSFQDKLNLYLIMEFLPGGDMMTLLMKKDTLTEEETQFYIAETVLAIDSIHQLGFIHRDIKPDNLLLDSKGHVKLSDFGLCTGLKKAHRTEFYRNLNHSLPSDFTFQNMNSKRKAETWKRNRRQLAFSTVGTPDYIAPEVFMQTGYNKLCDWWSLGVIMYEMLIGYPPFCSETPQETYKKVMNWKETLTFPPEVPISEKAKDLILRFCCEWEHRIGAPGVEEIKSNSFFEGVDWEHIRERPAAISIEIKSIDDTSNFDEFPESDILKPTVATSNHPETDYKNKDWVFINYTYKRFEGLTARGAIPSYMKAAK

As to `CCOc1cc(N2CCC(O)CC2)ccc1Nc1ncc2c(n1)N(C)c1ccccc1C(=O)N2C`, the IC50 in [1], in experiment [2] and in [3] was greater than 50 µM in each case. In addition, the inhibition in [4] was 7.2%; in [5], 1.1%; in [7], 10.5%; in [8] it was -1.1%; in [9], -4.3%. Besides, in [6], the inhibition at 50 µM is -8.7%.

Source of the values: ChEMBL document CHEMBL5661979, “Pharmacological inhibition of BMK1 suppresses tumor growth through promyelocytic leukemia protein” (Cancer Cell, 2010).
